Measurements as given in ChEMBL document CHEMBL1138867, “Design, synthesis, potency, and cytoselectivity of anticancer agents derived by parallel synthesis from alpha-aminosuberic acid” (J Med Chem, 2006).
Active and inactive are the calls of the source. The calls are words filed in the database; no cut-off is given here.

Assays:
MM96L [1] = test: Antiproliferative activity against human MM96L cells; format: functional, cell-based
How it was run: (§1)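 Cells cultured in RPMI 1640 with 10% heat-inactivated FCS, 3 mM HEPES, 5% CO2, 37 °C; NFF are primary neonatal foreskin fibroblasts. Cells were seeded at 5 × 10^3/well and left to adhere overnight. They were exposed to compound for 24 h, then the medium was replaced and cells grown a further 72 h. Survival was read by SRB staining at 564 nm, giving IC50.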

NFF = test: Antiproliferative activity against human NFF cells; format: functional, cell-based; how it was run: as §1
MM96L [2] = test: Effect on cell morphology in human MM96L cells at 3 ug/mL after 24 hrs; format: functional, cell-based
HT-29 = test: Antiproliferative activity against human HT29 cells; format: functional, cell-based; how it was run: as §1
A549 [3] = test: Antiproliferative activity against human A549 cells; format: functional, cell-based; how it was run: as §1
SK-MEL-28 = test: Antiproliferative activity against human SK-Mel-28 cells; format: functional, cell-based; how it was run: as §1
[4] = Antiproliferative activity against human JAM cells; format: functional, cell-based; how it was run: as §1
SK-MEL-5 = test: Antiproliferative activity against human SK-Mel-5 cells; format: functional, cell-based; how it was run: as §1
COLO 205 = test: Antiproliferative activity against human Colo205 cells; format: functional, cell-based; how it was run: as §1
HOP-62 = test: Antiproliferative activity against human HOP62 cells; format: functional, cell-based; how it was run: as §1
C180-13S = test: Antiproliferative activity against human C180-13S cells; format: functional, cell-based; how it was run: as §1
MCF7 = test: Antiproliferative activity against human MCF7 cells; format: functional, cell-based; how it was run: as §1
[5] = Antiproliferative activity against human H520 cells; format: functional, cell-based; conditions: NCI-H520; how it was run: as §1
PC-3 = test: Antiproliferative activity against human PC3 cells; format: functional, cell-based; how it was run: as §1
T47D = test: Antiproliferative activity against human T-47D cells; format: functional, cell-based; how it was run: as §1
DU-145 = test: Antiproliferative activity against human DU145 cells; format: functional, cell-based; how it was run: as §1
A549 [6] = test: Induction of p21 expression in human A549 cells after 24 hrs; format: functional, cell-based
How it was run: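 A549 cells were treated 24 h with 0.05, 0.5 or 5 µg/mL compound or vehicle. Lysates were made by sonication in 1% SDS/20% glycerol/10 mM Tris pH 7.4 buffer, and protein was quantified by BCA. Then 30 µg was run on 15% SDS-PAGE and immunoblotted for p21WAF1/Cip1 (1:1000), with GAPD (1:10 000) as reference, using chemiluminescence detection.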

A549 (Homo sapiens) = test: Induction of p21 expression in human A549 cells

O=C(CCCCC[C@H](NC(=O)OCc1ccccc1)C(=O)NCc1ccncc1)NO
IC50 (MM96L [1]): 4320 nM
IC50 (NFF): 23300 nM

O=C(CCCCC[C@H](NC(=O)c1cc2c(Br)cccc2[nH]1)C(=O)NCc1ccccc1)NO
IC50 (MM96L [1]): 490 nM
IC50 (NFF): 1940 nM

CN(C)c1ccc(NC(=O)[C@H](CCCCCC(=O)NO)NC(=O)/C=C/c2ccccc2)cc1
IC50 (MM96L [1]): 160 nM
IC50 (NFF): 240 nM

O=C(CCCCCC(NC(=O)c1ccco1)C(=O)NCc1ccccc1)NO (stereo not drawn)
IC50 (MM96L [1]): 200 nM
IC50 (NFF): 4600 nM

O=C(CCCCC[C@H](NC(=O)OCC1c2ccccc2-c2ccccc21)C(=O)NCc1ccccc1)NO
IC50 (MM96L [1]): 3200 nM
IC50 (NFF): 5370 nM

O=C(/C=C/c1c[nH]c2ccccc12)N[C@@H](CCCCCC(=O)NO)C(=O)NCc1ccccc1
IC50 (MM96L [1]): 3240 nM
IC50 (NFF): 10400 nM

CN(C)c1ccc(NC(=O)[C@H](CCCCCC(=O)NO)NC(=O)OCc2ccccc2)cc1
IC50 (MM96L [1]): 610 nM
IC50 (NFF): 650 nM

CN(C)c1ccc(C(=O)N[C@@H](CCCCCC(=O)NO)C(=O)NC2(Cc3ccccc3)CCCC2)cc1
IC50 (MM96L [1]): 900 nM
IC50 (NFF): 3000 nM

O=C(CCCCC[C@H](NC(=O)c1ccc(Br)cc1)C(=O)NCc1ccccn1)NO
IC50 (MM96L [1]): 1150 nM
IC50 (NFF): 2090 nM

O=C(CCCCC[C@H](NC(=O)CCCc1c[nH]c2ccccc12)C(=O)NCc1ccccc1)NO
IC50 (MM96L [1]): 1850 nM
IC50 (NFF): 7030 nM

O=C(CCCCC[C@H](NC(=O)c1ccc(C(F)(F)F)cc1)C(=O)NCc1ccccc1)NO
IC50 (MM96L [1]): 660 nM
IC50 (NFF): 1610 nM

O=C(CCCCC[C@H](NC(=O)OCc1ccccc1)C(=O)Nc1ccc(-c2ccccc2)cc1)NO
IC50 (MM96L [1]): 330 nM
IC50 (NFF): 2200 nM

O=C(CCCCC[C@H](NC(=O)Cc1c[nH]c2ccccc12)C(=O)NCc1ccccc1)NO
IC50 (MM96L [1]): 330 nM
IC50 (NFF): > 2200 nM

CN(C)c1ccc(NC(=O)[C@H](CCCCCC(=O)NO)NC(=O)c2ccc(C(F)(F)F)cc2)cc1
IC50 (MM96L [1]): 220 nM
IC50 (NFF): 400 nM

CC(C)CCNC(=O)C(CCCCCC(=O)NO)NC(=O)c1ccco1 (stereo not drawn)
IC50 (MM96L [1]): 1500 nM
IC50 (NFF): 4400 nM

O=C(CCCCC[C@H](NC(=O)c1ccc(C(F)(F)F)cc1)C(=O)Nc1cccc2cccnc12)NO
IC50 (MM96L [1]): 258 nM
IC50 (NFF): 696 nM

O=C(CCCCC[C@H](NC(=O)c1ccc(Br)cc1)C(=O)NCc1ccncc1)NO
IC50 (MM96L [1]): 830 nM
IC50 (NFF): 5240 nM

O=C(CCCCC[C@H](NC(=O)OCc1ccccc1)C(=O)NC1CCCc2ccccc21)NO (stereo partly drawn)
IC50 (MM96L [1]): 1700 nM
IC50 (NFF): 1700 nM

O=C(CCCCC[C@H](NC(=O)C12CC3CC(CC(C3)C1)C2)C(=O)NCc1ccccc1)NO
IC50 (MM96L [1]): 3950 nM
IC50 (NFF): 7130 nM

CN(C)c1ccc(C(=O)N[C@@H](CCCCCC(=O)NO)C(=O)NCc2ccccc2)cc1
Activity (MM96L [2]): Active
IC50 (MM96L [1]): 1600 nM
IC50 (NFF): 12000 nM

O=C(CCCCC[C@H](NC(=O)c1ccc(Br)cc1)C(=O)NCc1ccccc1)NO
IC50 (MM96L [1]): 1990 nM
IC50 (NFF): 5860 nM

O=C(CCCCCC(NC(=O)c1cccnc1)C(=O)NCc1ccccc1)NO (stereo not drawn)
IC50 (MM96L [1]): 9500 nM
IC50 (NFF): 24000 nM

O=C(CCCCC[C@H](NC(=O)OCc1ccccc1)C(=O)NCc1ccccc1)NO
IC50 (MM96L [1]): 1520 nM
IC50 (NFF): 1520 nM

O=C(CCCCC[C@H](NC(=O)c1cc2ccccc2[nH]1)C(=O)NC1(Cc2ccccc2)CCCC1)NO
IC50 (MM96L [1]): 900 nM
IC50 (NFF): 1600 nM

CN(C)c1ccc(C(=O)N[C@H](CCCCCC(=O)NO)C(=O)NCc2ccccc2)cc1
IC50 (MM96L [1]): 160 nM
IC50 (NFF): 1000 nM

O=C(CCCCC[C@H](NC(=O)c1cccs1)C(=O)NCc1ccccc1)NO
IC50 (MM96L [1]): 890 nM
IC50 (NFF): 5200 nM

CN(C)c1ccc(C(=O)N[C@@H](CCCCCC(=O)NO)C(=O)NCc2ccccn2)cc1
IC50 (MM96L [1]): 3600 nM
IC50 (NFF): 33000 nM

O=C(CCCCCC(NC(=O)c1ccc([N+](=O)[O-])cc1)C(=O)NCc1ccccc1)NO (stereo not drawn)
IC50 (MM96L [1]): 6000 nM
IC50 (NFF): 9000 nM

O=C(CCCCC[C@H](NC(=O)c1cc2ccccc2[nH]1)C(=O)NCc1ccccc1)NO
IC50 (MM96L [1]): 250 nM
IC50 (NFF): 1260 nM

O=C(CCCCC[C@H](NC(=O)c1ccc(Br)cc1)C(=O)Nc1ccc(-c2ccccc2)cc1)NO
IC50 (HT-29): 307 nM
IC50 (A549 [3]): 335 nM
IC50 (SK-MEL-28): 168 nM
IC50 [4]: 182 nM
IC50 (SK-MEL-5): 102 nM
IC50 (COLO 205): 272 nM
IC50 (HOP-62): 261 nM
IC50 (C180-13S): 158 nM
IC50 (MCF7): 149 nM
IC50 [5]: 117 nM
IC50 (MM96L [1]): 70 nM
IC50 (NFF): 190 nM
IC50 (PC-3): 531 nM
IC50 (T47D): 197 nM
IC50 (DU-145): 149 nM

COc1ccc(CCNC(=O)C(CCCCCC(=O)NO)NC(=O)c2ccco2)cc1 (stereo not drawn)
IC50 (MM96L [1]): 970 nM
IC50 (NFF): 1300 nM

O=C(/C=C/c1ccccc1)N[C@@H](CCCCCC(=O)NO)C(=O)NCc1ccccc1
IC50 (MM96L [1]): 460 nM
IC50 (NFF): 4010 nM

CN(C)c1ccc(C(=O)NC(CCCCCC(=O)NO)C(=O)NC2CCCc3ccccc32)cc1 (stereo not drawn)
IC50 (MM96L [1]): 300 nM
IC50 (NFF): 1810 nM

O=C(CCCCC[C@H](NC(=O)c1cc2ccccc2[nH]1)C(=O)Nc1cccc2cccnc12)NO
IC50 (HT-29): 79 nM
Activity (A549 [6]): Active
IC50 (A549 [3]): 69 nM
IC50 (SK-MEL-28): 33 nM
IC50 [4]: 48 nM
IC50 (SK-MEL-5): 18 nM
IC50 (COLO 205): 102 nM
IC50 (HOP-62): 63 nM
IC50 (C180-13S): 20 nM
Activity (A549 (Homo sapiens)): Active
IC50 (MCF7): 19 nM
IC50 [5]: 26 nM
IC50 (MM96L [1]): 21 nM
IC50 (NFF): 337 nM
IC50 (PC-3): 148 nM
IC50 (T47D): 19 nM
IC50 (DU-145): 22 nM

O=C(CCCCC[C@H](NC(=O)c1cc2c(O)cccc2[nH]1)C(=O)NCc1ccccc1)NO
IC50 (MM96L [1]): 330 nM
IC50 (NFF): 2210 nM

CN(C)c1ccc(C(=O)N[C@@H](CCCCCC(=O)NO)C(=O)Nc2cccc3cccnc23)cc1
IC50 (HT-29): 178 nM
IC50 (A549 [3]): 148 nM
IC50 (SK-MEL-28): 73 nM
IC50 [4]: 85 nM
IC50 (SK-MEL-5): 32 nM
IC50 (COLO 205): 223 nM
IC50 (HOP-62): 137 nM
IC50 (C180-13S): 65 nM
IC50 (MCF7): 35 nM
IC50 [5]: 63 nM
IC50 (MM96L [1]): 20 nM
IC50 (NFF): 570 nM
IC50 (PC-3): 220 nM
IC50 (T47D): 45 nM
IC50 (DU-145): 61 nM

O=C(/C=C/c1ccccc1)N[C@@H](CCCCCC(=O)NO)C(=O)Nc1cccc2cccnc12
IC50 (HT-29): 99 nM
IC50 (A549 [3]): 73 nM
IC50 (SK-MEL-28): 37 nM
IC50 [4]: 49 nM
IC50 (SK-MEL-5): 29 nM
IC50 (COLO 205): 141 nM
IC50 (HOP-62): 65 nM
IC50 (C180-13S): 28 nM
IC50 (MCF7): 17 nM
IC50 [5]: 27 nM
IC50 (MM96L [1]): 21 nM
IC50 (NFF): 1240 nM
IC50 (PC-3): 109 nM
IC50 (T47D): 20 nM
IC50 (DU-145): 30 nM

O=C(CCCCC[C@H](NC(=O)Cc1ccc(-c2ccccc2)cc1)C(=O)NCc1ccccc1)NO
IC50 (MM96L [1]): 2360 nM
IC50 (NFF): 5130 nM

CC(C)COC(=O)N[C@@H](CCCCCC(=O)NO)C(=O)Nc1cccc2cccnc12
IC50 (HT-29): 360 nM
IC50 (A549 [3]): 291 nM
IC50 (SK-MEL-28): 170 nM
IC50 [4]: 221 nM
IC50 (SK-MEL-5): 100 nM
IC50 (COLO 205): 395 nM
IC50 (HOP-62): 267 nM
IC50 (C180-13S): 149 nM
IC50 (MCF7): 138 nM
IC50 [5]: 129 nM
IC50 (MM96L [1]): 23 nM
IC50 (NFF): 81 nM
IC50 (PC-3): 651 nM
IC50 (T47D): 198 nM
IC50 (DU-145): 130 nM

O=C(CCCCC[C@H](NC(=O)OCc1ccccc1)C(=O)Nc1cccc2cccnc12)NO
IC50 (HT-29): 334 nM
IC50 (A549 [3]): 248 nM
IC50 (SK-MEL-28): 146 nM
IC50 [4]: 194 nM
IC50 (SK-MEL-5): 70 nM
IC50 (COLO 205): 122 nM
IC50 (HOP-62): 226 nM
IC50 (C180-13S): 124 nM
IC50 (MCF7): 122 nM
IC50 [5]: 118 nM
IC50 (MM96L [1]): 43 nM
IC50 (NFF): 452 nM
IC50 (PC-3): 528 nM
IC50 (T47D): 93 nM
IC50 (DU-145): 131 nM

CC(C)CCNC(=O)C(CCCCCC(=O)NO)NC(=O)c1cccnc1 (stereo not drawn)
IC50 (MM96L [1]): 9000 nM
IC50 (NFF): 12000 nM
